Screening results as filed in PubChem.
TbMetRS inhib: blocks T. brucei methionyl-tRNA synthetase activity | AID 624268 | inhibition, % at 11.9 µM | 0.4% of 360,000 active | purified T. brucei MetRS, ATP depletion, Kinase-Glo luminescence;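 active = inhibition above a per-plate cutoff of the control wells' mean inhibition plus 3 SD, cut at about 5.5% in these data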
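assay system = parasite MetRS enzyme | timing = 15 min preincubation, 2 h reaction, all 25 °C | evaluation = percent inhibition relative to median high and low control wells | medium = HEPES buffer containing pyrophosphatase, BSA, spermine, DTT | compound = single dose, 11.9 µM final nominal, 0.9% final DMSO | detection = Kinase-Glo luminescence, ATP depletion format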
CSN deneddyl inh: blocks human CSN-mediated cullin deneddylation; Q92905; Purified CSN, SCF-Nedd8-OG deneddylation, fluorescence polarization; inhibition, % at 12.5 µM; 0.38% of 360,000 active; AID 651999;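 active = pattern-corrected inhibition above about 35%, with an unprinted fluorescence ratio check between 0.5 and 1.5, limit read from the data, passing the limit was not always enough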
Target sequence (Q92905 whole entry, looked up, one chain of several): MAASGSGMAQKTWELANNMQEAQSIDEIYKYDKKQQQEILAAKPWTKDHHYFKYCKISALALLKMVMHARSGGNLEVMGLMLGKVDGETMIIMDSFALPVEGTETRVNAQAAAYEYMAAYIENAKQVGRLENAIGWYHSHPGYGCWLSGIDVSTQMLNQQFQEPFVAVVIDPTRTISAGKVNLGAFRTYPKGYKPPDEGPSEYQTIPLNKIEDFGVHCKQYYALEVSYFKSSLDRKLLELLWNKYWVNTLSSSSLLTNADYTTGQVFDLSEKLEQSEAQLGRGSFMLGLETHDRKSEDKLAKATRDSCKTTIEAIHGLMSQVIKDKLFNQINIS
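Schedule: reaction 90 min, room temperature / Assay system: HEK293T-derived human Csn5 enzyme / Input: Csn5 at 0.24 nM final / Measure: inhibition of Csn5 cleavage, % / Control set: substrate-only high control, full reaction low control / Technique: fluorescence polarization of the substrate / Buffer or medium: Tris/NaCl/DTT buffer, pH 7.5 / Reagent: SCFSkp2-Nedd8OG substrate at 10 nM final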
IDE inh: inhibitors of human insulin-degrading enzyme in cells; HEK cells, FAbetaB cleavage, fluorescence polarization; 0.41% of 320,000 active; inhibition, % at 5.59 µM; P14735;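 active = percent inhibition above the average of all tested compounds plus 3 SD, set per screening campaign, cut at about 16% in these data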;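 note: IDE supplied by intact live HEK cells; FP after avidin binding of uncleaved biotin substrate so inhibition keeps polarization high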
IDE cell activ: IDE (human) activation, cell-based | P14735 | HEK cells, FAbeta-B cleavage, fluorescence polarization; 0% vehicle, 100% cell-free pure enzyme wells | activation, % at 5.96 µM | 0.073% of 340,000 active;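 active = activation above the mean of all tested compounds plus 3 SD, set per screening campaign, cut at about 17% in these data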
HNF4A DNA FP: change in binding of human HNF4 alpha to DNA | P41235 | HNF4a-FITC DNA binding, fluorescence polarization, 1 h | activity change, % at 10 µM | 0.3% of 360,000 active | AID 1224865; in the data active = activity change above about 30%, passing the limit was not always enough
TPT1 inh: C. albicans TPT1 enzyme inhibition. recombinant caTPT1, FP RNA substrate dephosphorylation. inhibition, % at 5 µM. AID 1962. 0.81% of 300,000 active;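 active = inhibition above the mean of all tested compounds plus 3 SD, set per screening campaign, cut at about 24% in these data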
Of the large screens only hits and unclear results are named; the others gave an inactive call. Compounds with a hit are over-represented: about 1.7% of the library has one in this group of screens.

O=C(CN(Cc1ccco1)C(=O)c1ccccc1)Nc1ccc(Cl)c(Cl)c1	TbMetRS inhib 5.8
COc1ccc(/C=C2\SC(=S)N(C(Cc3ccccc3)C(=O)O)C2=O)cc1 (stereo not given)	none (no result: IDE inh, TPT1 inh)
Cc1cc(C)n(-c2nc3nonc3nc2Nc2cccc(C)c2C)n1	CSN deneddyl inh 57
O=C(N/N=C/c1ccccc1F)c1cc2c(ccc3ccccc32)o1	HNF4A DNA FP 39
Cc1ccccc1-c1cnc(C(O)c2ccc(Cl)cc2C)[nH]1 (stereo not given)	none (no result: IDE inh, IDE cell activ, TPT1 inh)
CC(=O)Oc1cc(C(=O)OCC(=O)NC23CC4CC(CC(C4)C2)C3)cc(OC(C)=O)c1OC(C)=O	CSN deneddyl inh 41 (no result: IDE inh, TPT1 inh)
CN(C)CCCN=Cc1c(O)n(Cc2ccc3c(c2)OCO3)c(=O)c2ccccc12	none (no result: TbMetRS inhib, CSN deneddyl inh, IDE cell activ, HNF4A DNA FP)
CC(=O)NC12CC3CC(C1)CC(C(=O)Nc1cccc(S(=O)(=O)N4CCCCCC4)c1)(C3)C2	none (no result: IDE inh, TPT1 inh)
Cc1ccc2oc(=O)c(/C=C(\O)c3ccco3)nc2c1	HNF4A DNA FP 41
CC(=O)OCCn1c2nc(=O)[nH]c(=O)c-2nc2cc(C)c(C)cc21	IDE cell activ 75 (no result: IDE inh, TPT1 inh)
C=CC(=O)Nc1cccc(Nc2nc(N[C@H]3CC[C@H](N(C)C)CC3)nc3c2ncn3C(C)C)c1	CSN deneddyl inh 112 (no result: IDE inh, TPT1 inh)
O=C(COc1ccc(/C=N/NC(=O)c2cc3ccccc3o2)cc1Cl)Nc1ccccc1	CSN deneddyl inh 120, HNF4A DNA FP 45
O=C(Nc1ccccc1F)Nc1cc(S(=O)(=O)N2CCOCC2)ccc1N1CCCC1	none
COc1cc2c(cc1C1NC(=S)NC(C)=C1C(N)=O)CCCC2 (stereo not given)	none
COc1ccc(-c2oc3ccccc3c2C#Cc2cncn2C)cc1	none (no result: TPT1 inh)
COCCN1C(=O)CCC1(C)C(=O)NC1CCCCC1 (stereo not given)	CSN deneddyl inh 121 (no result: IDE inh, IDE cell activ, TPT1 inh)
COc1ccc(C(=O)N/N=C/c2c[nH]c3ccccc23)cc1	none
O=C(N/N=C/c1cccc2ccccc12)c1cc2ccccc2o1	none (no result: IDE inh, TPT1 inh)
COc1ccc(Cn2c(O)c(/C=N/NC(=O)c3cccnc3)c3ccccc3c2=O)cc1	HNF4A DNA FP 44 (no result: IDE inh, TPT1 inh)
CN(C(=O)COC(=O)c1ccc2c(c1)OCCO2)C1CCCCC1	none (no result: IDE inh, TPT1 inh)
COc1cc(C(=O)N2CCC(NC(=O)C(Cc3ccc(C(C)C)cc3)NC(C)=O)CC2)cc(OC)c1OC (stereo not given)	HNF4A DNA FP 52
Cc1ccc(S(=O)(=O)NCCC(=O)Oc2ccc3ccc(=O)oc3c2)cc1	CSN deneddyl inh 41
COc1cc(/C=N/NC(=O)c2ccccc2O)ccc1OCC(=O)Nc1ccccc1	CSN deneddyl inh 49
Nc1ccc(-c2nc3ccc(N)cc3[nH]2)cc1	none
Cc1cc(-c2csc(NC(=O)c3ccc(C#N)cc3)n2)c(C)n1Cc1ccco1	CSN deneddyl inh 41
CCCc1cc(=O)oc2cc(OC(C)C(=O)NC3CC(C)(C)NC(C)(C)C3)ccc12 (stereo not given)	none
Cc1ccc(CNC(=O)c2c(-c3ccccc3Cl)noc2C)cc1	none
CCOc1cc(S(=O)(=O)NCc2ccncc2)ccc1Cl	none (no result: IDE cell activ)
Cn1c(SC2CCCCC2=O)nnc1-c1ccccc1F (stereo not given)	none
O=C(NCc1n[nH]c(=S)n1-c1ccc(F)cc1)c1ccc(S(=O)(=O)N2CCOCC2)cc1	HNF4A DNA FP 32
CC1(c2nnc(Cc3ccccc3)o2)CC(c2c(Cl)cccc2Cl)=NO1 (stereo not given)	IDE cell activ 39
O=C(O)c1ccc(COc2ccccc2/C=C2/NC(=O)N(c3cccc(Cl)c3)C2=O)cc1	CSN deneddyl inh 45
COc1ccc(NC(=O)N(C)[C@H]2C[C@H]3c4[nH]c5ccccc5c4CCN3C(=O)[C@H]2[C@H](C)O)cc1	none (no result: IDE inh, IDE cell activ, TPT1 inh)
CCC[n+]1c2ccccc2cc2ccccc21	none
C[C@H](CO)N1C[C@H](C)[C@@H](CN(C)C(=O)NC2CCCCC2)Oc2ccc(NC(=O)C3CCCCC3)cc2C1=O	none (no result: TPT1 inh)
COCCNC(=O)C(c1ccc(Cl)cc1)N(CCOC)C(=O)CCC(=O)Nc1nccs1 (stereo not given)	none
CCc1ccc(-n2c(O)c(C=NCCN(CC)CC)c(=O)[nH]c2=O)cc1	CSN deneddyl inh 35 (no result: IDE inh, TPT1 inh)
CC(=O)N1CCc2cc(N=NC3=C(O)CCCC3=O)ccc21	HNF4A DNA FP 43
Cc1c(CCOC(=O)C23CC4(C)CC(C)(CC(C)(C4)C2)C3)sc[n+]1CC(=O)c1ccccc1	HNF4A DNA FP 81
Cc1cc(N2C(=O)CCC2=O)ccc1NC(=O)c1cccs1	none
C[C@@H]1CN([C@H](C)CO)C(=O)CCCn2nncc2CO[C@@H]1CN(C)C(=O)Nc1ccc2c(c1)OCO2	none (no result: IDE inh, IDE cell activ, TPT1 inh)
COc1ccc(/C=C2\SC(=S)N(CCC(=O)Nc3ccccc3C(=O)O)C2=O)cc1	none
Cc1ccc(C)c2nc3sc(C(=O)N4CCCc5ccccc54)c(N)c3cc12	HNF4A DNA FP 56
COCCCNC(=S)N1CCCN(c2nc3cc(C)c(C)cc3cc2C#N)CC1	none
Cc1ccc2nc(C)cc(NCCO)c2c1	CSN deneddyl inh 77
CC(C)(C)NC(=O)C(c1ccc(F)cc1)N(Cc1ccco1)C(=O)CCC(=O)Nc1ccccn1 (stereo not given)	none
CCN(CC)c1ccc(/C=C/c2nc3ccccc3s2)cc1	TPT1 inh 178 (no result: TbMetRS inhib, CSN deneddyl inh, IDE cell activ, HNF4A DNA FP)
Clc1ccc2nc(-c3ccco3)c(Cc3ccccc3)n2c1	CSN deneddyl inh 36 (no result: IDE inh, IDE cell activ, TPT1 inh)
COc1ccc(S(=O)(=O)N2CCCCC2)cc1NC(=O)c1cccc(S(=O)(=O)N2CC(C)OC(C)C2)c1 (stereo not given)	none (no result: IDE inh, TPT1 inh)
Cn1ccc2ccc(C3=CC(=O)C[C@H](c4ccc(F)cc4)C3)cc21	none (no result: TPT1 inh)
COc1ccccc1NNC(=O)c1cccnc1Oc1ccccc1	none
N#CCSc1ncnc2sc3c(c12)CCC3	CSN deneddyl inh 38
CN1/C(=C\C(=O)c2ccco2)C(C)(C)c2ccccc21	HNF4A DNA FP 42
O=c1c2c(-c3ccco3)csc2nc(SCc2cn3cccnc3n2)n1-c1ccccc1	CSN deneddyl inh 46
CN1CCN(C(=O)CCCN2C(=O)/C(=C/c3ccccc3)SC2=S)CC1	none
O=C(CSc1nnc(SCc2ccccc2)s1)N/N=C/c1c[nH]c2ccccc12	none (no result: IDE inh, TPT1 inh)
O=[N+]([O-])c1ccc(C[n+]2cccc3ccc4cccnc4c32)cc1	none
CCOC(=O)C1=C(CSc2nc(-c3ccccc3)ccc2C#N)OC(N)=C(C#N)C1c1ccc(OC)cc1 (stereo not given)	HNF4A DNA FP 39
CCCN(C(=O)/C=C/c1nc2ccccc2s1)C1CCS(=O)(=O)C1 (stereo not given)	none (no result: TPT1 inh)
CC(C)c1nc2sc3c(SCC(=O)NCc4ccco4)ncnc3c2c2c1CCC2	CSN deneddyl inh 46
CC1(c2nnnn2-c2ccc3c(c2)OCCO3)CCC(=O)N1CCCn1ccnc1 (stereo not given)	CSN deneddyl inh 102 (no result: IDE inh, IDE cell activ, TPT1 inh)
C/C(=N\NC(=O)c1ccncc1)c1cc2ccccc2oc1=O	none
